Compound activity as filed in PubChem.
The list is not random: actives were taken first. Their share in the collection is about 5.6%.
XBP1 UPR activ: adaptive UPR (XBP1) activation; CHO-XBP1 luciferase reporter, IRE1-XBP1 UPR activation, luminescence; percent of tunicamycin response, DMSO as zero; activation, % at 20 µM; 0.33% of 330,000 active; AID 463104;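 active = versus positive control, 20 µM dose yields 30% or more activation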;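 also: 100% = tunicamycin at 10 µg/mL and 0% = DMSO only wells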
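Material: CHO-XBP1 cells stably carrying IRE1-XBP1-driven luciferase reporter | Medium: F12 with 10% serum | Compound dosing: 20 µM single concentration, DMSO 1% | Incubation: Overnight seeding at 37 °C, 6 h compound treatment at 37 °C | Detection: Steady-Glo luminescence read | Read-out basis: % activation of reporter signal versus tunicamycin and DMSO controls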
GRIN3A LBD mod: NR3A (human) ligand-binding domain modulation; NR3A LBD differential scanning fluorimetry, Tm shift; 0% = protein alone, 100% = glycine-bound protein; Tm shift relative to glycine control, % at 25 µM; 2.5% of 340,000 active;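 active = melting temperature shift of at least 10% of the positive control shift, at one fixed dose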
aDG glyco act: increases alpha dystroglycan glycosylation; Pro5-aDG cells, alpha-DG glycosylation AlphaScreen (IIH6); 0% Pro5, 100% B10-LARGE cell signal; activation, % at 10 µM; 0.22% of 360,000 active; AID 624168;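 active = activation of at least 8% versus controls, or a plate z-score of at least 8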;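 also: Pro5 are CHO cells carrying HIG-tagged alpha-DG that lacks glycosylation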
UPR CHOP act: apoptotic UPR (CHOP) activation; activation, % at 10 µM; CHO-CHOP luciferase reporter, luminescence; percent of tunicamycin response over DMSO baseline; 0.34% of 330,000 active;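 active = at 10 µM dose, activation of 40% or more, normalized to positive control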;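 also: 100% = tunicamycin at 10 µg/mL and 0% = DMSO alone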
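Dosing – one dose, 10 µM in 0.5% DMSO · System – CHO-CHOP cells, stable luciferase reporter of PERK-eIF2a-CHOP signalling · Input – 500 cells/well · Control set – tunicamycin 10 µg/mL final as positive, DMSO-only wells as negative · Timing – 6 h compound treatment, 37 °C · Measure – % activation vs tunicamycin · Technique – luminescence read with Steady-Glo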
MPTP block: inhibitors of mitochondrial permeability transition pore; isolated mouse mitochondria, Ca2+ swelling absorbance, 30 min; inhibition, % at 10 µM; 1.4% of 360,000 active;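 active = inhibition of 50% or more, scaled per plate between neutral and stimulator controls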;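 also: 0% = DMSO wells given calcium and 100% = 1 mM EGTA wells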
CHOP inh: inhibitors of CHOP induction in ER stress response | 3.8% of 220,000 active | inhibition, % at 10 µM | CHO-K1 CHOP-promoter luciferase, tunicamycin-induced, 15-18 h;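 active = compounds that reduced the stress-induced luciferase reporter signal by more than about 70% of percent inhibition, limit read from the data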;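 also: 0% = tunicamycin plus vehicle and 100% = wells without tunicamycin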
Active calls of the source: *; x = no result shown.

SMILES	XBP1 UPR activ	GRIN3A LBD mod	aDG glyco act	UPR CHOP act	MPTP block	CHOP inh
CCCc1cc(=O)[nH]c(SCC(=O)Nc2sc3c(c2C(N)=O)CCCC3)n1	-4	-8	0	-1	0	x
Nc1ccc(C(=O)N/N=C/c2cccc(Oc3ccccc3)c2)cc1	-2	10*	0	0	0	x
O=C(CCN1C(=O)c2cccc([N+](=O)[O-])c2C1=O)NC1CCCCCC1	1	3	0	0	1	x
Cc1ccc(S(=O)(=O)c2c(C)nn(C(C)(C)C)c2OC(=O)C(C)C)cc1	-4	2	0	3	2	32
O=C1OC(Nc2cc(Br)cc3cccnc23)c2ccccc21 (stereo not given)	-6	-3	7.4*	3	0	2
Cc1ccccc1OCC(=O)N/N=C/C=C/c1ccccc1	0	-23	0	2	1	20
O=C(Nc1ccccc1)Nc1ccc(Oc2cccnc2)nc1	1	-17	0	4	9	-8
Cc1cccc(NC(=O)CSc2nnc3ccc(-c4cccnc4)nn23)c1	x	x	0	x	-1	x
O=C(Nc1ccc(-c2cn3c(n2)SCC3)cc1)c1ccc2ccccc2n1	4	22*	0	3	0	-14
COc1ccc(CCNC(=O)CN2CCN(c3cccc(C(F)(F)F)c3)CC2)cc1	-1	3	0	-2	4	86*
Cc1ccc(-c2nnn(CC(=O)Nc3cccc4c3CCCC4)n2)o1	1	2	0	0	0	81*
Cc1ccc2[nH]c3c(N4CCN(Cc5ccc6c(c5)OCO6)CC4)ncnc3c2c1	x	x	x	x	x	63
O=C(Nc1cc(-c2nc3ccccc3s2)ccc1Cl)c1ccc2c(c1)OCO2	-1	2	0	1	2	-4
CN1CCN(S(=O)(=O)c2ccc(Oc3cccc(C(F)(F)F)c3)nc2)CC1	-2	-2	0	2	0	x
CC1(C)OC(=O)C(=CNC(=O)c2c(F)cccc2F)C(=O)O1	-3	-4	0	-3	14	73*
O=C(Nc1nc(-c2ccccc2)ns1)c1cccs1	4	19*	0	6	7	-26
CCOc1ccc(-c2n[nH]c(C)c2Oc2ccccc2OC)c(O)c1	-3	-6	0	-2	2	19
Oc1ccc(N=Cc2ccc(-c3cccs3)s2)cc1	2	27*	0	2	-1	-21
Cc1ccc(OCC(=O)Nc2ccc(-c3nc4ncccc4o3)cc2)c(C)c1	-2	10	0	-1	-4	84*
Cc1cc(C)n(C(=O)CNc2ccccc2Cl)n1	6	-1	0	-1	0	-6
CCOC(=O)C1CCCN(C(=O)C2CCN(S(=O)(=O)c3c(C)noc3/C=C/c3ccccc3F)CC2)C1 (stereo not given)	-2	-2	0	-3	1	x
Cc1cc2c(c(C)c1Br)C(c1ccc3c(c1)OCO3)CC(=O)O2 (stereo not given)	-2	-1	0	3	-2	x
COC(=O)CC(NC(=O)c1cccs1)c1ccc(OC)c(OC)c1 (stereo not given)	0	-1	0	0	-5	10
COc1ccccc1C(=O)Nc1sc2c(c1C#N)CCC2	-2	5	0	3	0	x
COc1ccc(/C(C)=N/NC(=S)NCCc2ccccc2)c(O)c1	1	23*	1	1	7	x
SMILES	XBP1 UPR activ	GRIN3A LBD mod	aDG glyco act	UPR CHOP act	MPTP block	CHOP inh
Cc1ccc(O)c(NC(=O)CSc2ccc(Cl)cc2)c1	1	-5	1	0	1	1
O=C(COC(=O)C1CSC2(c3ccc(F)cc3)CCC(=O)N12)NC(=O)NC1CCCC1 (stereo not given)	-3	-3	0	-1	-2	73*
O=C1NN(c2ccccc2)C(=O)/C1=C/c1ccc(Sc2cccc3ccccc23)o1	3	-5	0	6	16	104*
COc1ccc(S(=O)(=O)N2CCN(C(=O)CSC(=S)N3CCCC3)CC2)cc1	-2	-1	0	3	-2	x
COc1cc(/C=C2/SC(=S)N(Cc3ccccc3)C2=O)ccc1O	3	20*	0	3	5	x
O=C(NCc1cccs1)c1cccc(Nc2nc3ccc(Br)cc3[nH]2)c1	1	11*	0	-1	40	61
O=C(Nc1ccc2ccccc2c1)c1ccc(NS(=O)(=O)c2ccc(Br)s2)cc1	0	21*	0	5	0	5
Cc1cc(C=C2C(=O)c3ccccc3C2=O)c(C)n1-c1ccccc1	-4	0	0	-8	0	84*
O=C1CC(c2ccc(Cl)cc2)Oc2ccc(Cl)cc21 (stereo not given)	x	-9	0	x	-1	x
CCOc1ccccc1-c1nc(C(N)=O)c2[nH]c(=O)n(-c3cccc(C)c3)c2n1	-1	5	0	1	-2	-2
Cc1nc2cc(-c3ccccc3)sc2c(=O)n1N	-11	-1	0	-9	0	74*
Cc1cc(C)c(C)c(S(=O)(=O)NC2CCN(Cc3ccccc3)CC2)c1C	-1	2	1	-2	-1	79*
CC(C)CCn1c(=O)c2ccccc2c2ccccc2c1=O	-2	-14	0	-1	3	78*
CC1(C)CC(=O)C2=C(C1)OC1=C(C(=O)CC(C)(C)C1)C2c1ccc(O)c([N+](=O)[O-])c1	-2	0	0	-1	3	25
CCOc1ccc(NC(=O)c2cccc3ccccc23)cc1	-2	42*	0	7	1	x
Cc1cc(C)nc(Nc2n[nH]c(COc3ccc(Cl)cc3)n2)n1	-1	2	0	-1	0	93*
COc1ccc(NC(=S)NCc2ccc(S(N)(=O)=O)cc2)cc1OC	1	-4	0	0	-1	2
COc1ccc(NC(=O)Nc2nc3c(s2)CCCC3)cc1	-3	22*	0	2	12	43
